This is an account of results in ChEMBL document CHEMBL1158173, “Carbodithioic acid esters of fluoxetine, a novel class of dual-function spermicides” (2008).

SMILES strings stand for the structures. Converted amounts (≈) assume the structure as drawn. The source made the active and inactive calls. The rule behind the calls is not given here.

The term MIC denotes the least concentration at which growth counts as inhibited. Higher therefore signals a need for much substance.

Holding throughout (assay type): functional
A short description of test [1]: (§1) Spermicidal activity in liquefied human semen assessed as drug level required to kill 100% sperm in 20 seconds.
Test [2] concerns Trichomonas vaginalis. Briefly: Antitrichomonas activity against Trichomonas vaginalis after 48 hrs by trypan blue staining. The method in brief:
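Trichomonas vaginalis was grown in TYM medium and used in log phase, one day after routine subculture. Compounds in DMSO stock were serially diluted in TYM medium, with DMSO/TYM as vehicle control. Wells received 5 × 10³ trophozoites and were incubated anaerobically at 37 °C. Viability was scored daily by trypan blue and cell counts, and MIC was read at 48 h. Finer dilutions were then retested, and the final MIC was taken from a concentration versus viable-trophozoite-number curve.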

Test [3] relates to Candida parapsilosis. Briefly: Antifungal activity against Candida parapsilosis ATCC 22019 after 48 hrs by broth microdilution technique. As to conditions: for MIC: Lodderomyces parapsilosis, ATCC 22019, 48 h.
Test [4] deals with Trichophyton mentagrophytes. Briefly: Antifungal activity against Trichophyton mentagrophytes after 48 hrs by broth microdilution technique.
Test [5] concerns Cryptococcus neoformans. Briefly: Antifungal activity against Cryptococcus neoformans after 48 hrs by broth microdilution technique. On the technique in general: Broth dilution looks for growth in wells or tubes with falling amounts of substance.
The subject of test [6] is Sporothrix schenckii. Briefly: Antifungal activity against Sporothrix schenckii after 48 hrs by broth microdilution technique.
The subject of test [7] is Aspergillus fumigatus. Briefly: Antifungal activity against Aspergillus fumigatus after 48 hrs by broth microdilution technique.
The subject of test [8] is Candida albicans. Briefly: Antifungal activity against Candida albicans after 48 hrs by broth microdilution technique.
Test [9] relates to Sperm. The description is as §1.

In the case of `CN(CCC(Oc1ccc(C(F)(F)F)cc1)c1ccccc1)C(=S)SCCCl` (stereo not drawn), the MEC in [1] came to 1%. The MIC in test [2] was over 200 mg/L; in [3], 25 mg/L (≈ 55.8 µM); in [4] it was 12.5 mg/L (≈ 27.9 µM); in test [5], 50 mg/L (≈ 112 µM); in test [6] it was 25 mg/L (≈ 55.8 µM); in [7], 50 mg/L (≈ 112 µM). In test [8], this molecule showed an MIC of 50 mg/L (≈ 112 µM).
As to `CNCCC(Oc1ccc(C(F)(F)F)cc1)c1ccccc1` (stereo not drawn) [FLUOXETINE], the MIC worked out at 28 mg/L (≈ 90.5 µM) in test [2]; 50 mg/L (≈ 162 µM) in [3]; 50 mg/L (≈ 162 µM) in [4]; 25 mg/L (≈ 80.8 µM) in test [5]; 50 mg/L (≈ 162 µM) in test [6]; 50 mg/L (≈ 162 µM) in test [8]. The result in test [7] was inactive.
Turning to `CN(CCC(Oc1ccc(C(F)(F)F)cc1)c1ccccc1)CC(O)CSC(=S)N(C)Cc1ccccc1` (stereo not drawn), the result in test [9], in [3], in [4], in test [5], in test [6] and in [7] was inactive. For the same molecule, the result in test [8] was inactive.
With `CN(CCC(Oc1ccc(C(F)(F)F)cc1)c1ccccc1)C(=S)SCCN1CCCCC1` (stereo not drawn), the MEC in [1] is recorded as 1%. Moreover, the MIC in test [2] is 13.5 mg/L (≈ 27.2 µM); in test [3], 1.56 mg/L (≈ 3.14 µM); in test [4], 6.25 mg/L (≈ 12.6 µM); in test [5], 1.56 mg/L (≈ 3.14 µM); in test [6], 6.25 mg/L (≈ 12.6 µM); in [7], 12.5 mg/L (≈ 25.2 µM). Besides, the MIC in test [8] was 3.12 mg/L (≈ 6.28 µM).
Regarding `CN(CCC(Oc1ccc(C(F)(F)F)cc1)c1ccccc1)CC(O)CSC(=S)N1CCCCC1` (stereo not drawn), the result in [9], in test [3], in test [4], in [6], in test [7] and in [8] was inactive. In addition, the MIC in test [5] turned out to be 25 mg/L (≈ 47.5 µM).
Consider `CN1CCN(C(=S)SCC(O)CN(C)CCC(Oc2ccc(C(F)(F)F)cc2)c2ccccc2)CC1` (stereo not drawn), for which the MEC in test [1] is 1%. In addition, the values for the MIC in [2], in [4] and in test [5] were 6.68 mg/L (≈ 12.3 µM), 25 mg/L (≈ 46.2 µM) and 12.5 mg/L (≈ 23.1 µM), respectively. The result in [3], in test [6], in test [7] and in test [8] was inactive.
Consider `CN(CCC(Oc1ccc(C(F)(F)F)cc1)c1ccccc1)C(=S)SCC(O)CN1CCOCC1` (stereo not drawn), for which the result in test [9], in test [3], in test [4], in [5], in [6] and in [8] was inactive. In test [7], this molecule gave an MIC of 50 mg/L (≈ 94.6 µM).
With `CN(CCC(Oc1ccc(C(F)(F)F)cc1)c1ccccc1)C(=S)SCc1ccccc1` (stereo not drawn), in test [1], the MEC is recorded as 1%. In [2], this molecule showed an MIC of over 200 mg/L. In addition, the outcome in test [3], in [4], in [5], in test [6], in test [7] and in test [8] was inactive.
In the case of `CN(CCC(Oc1ccc(C(F)(F)F)cc1)c1ccccc1)C(=S)SCC(O)CN1CCCCC1` (stereo not drawn), the result in [9], in [5], in [6], in [7] and in [8] was inactive. The minimum inhibitory concentration (MIC) in test [3] and in test [4] was 50 mg/L (≈ 94.9 µM) throughout.
On to `CN1CCN(CC(O)CSC(=S)N(C)CCC(Oc2ccc(C(F)(F)F)cc2)c2ccccc2)CC1` (stereo not drawn), for which the MEC in test [1] came to 0.5%. Besides, the minimum inhibitory concentration (MIC) in test [2] stood at 12 mg/L (≈ 22.2 µM); in test [3], 50 mg/L (≈ 92.3 µM); in test [4], 25 mg/L (≈ 46.2 µM); in [5] it was 25 mg/L (≈ 46.2 µM); in test [6], 25 mg/L (≈ 46.2 µM); in [7], 25 mg/L (≈ 46.2 µM). This molecule also gave an MIC in test [8] of 50 mg/L (≈ 92.3 µM).
On to `CN(CCC(Oc1ccc(C(F)(F)F)cc1)c1ccccc1)CC(O)CSC(=S)N1CCCCCC1` (stereo not drawn), for which the outcome in [9], in test [3], in test [4], in test [5], in [6] and in test [7] was inactive. Besides, the result in test [8] was inactive.
Turning to `CN(CCC(Oc1ccc(C(F)(F)F)cc1)c1ccccc1)C(=S)SCC(O)CN1CCCC1` (stereo not drawn), in [1], the MEC was 0.5%. The MIC in test [2] worked out at 6.95 mg/L (≈ 13.6 µM); in [3], 50 mg/L (≈ 97.5 µM); in test [4], 25 mg/L (≈ 48.8 µM); in test [6], 50 mg/L (≈ 97.5 µM); in test [7] it was 50 mg/L (≈ 97.5 µM). Also, the result in [5] and in [8] was inactive.
Consider `CCN(CC)CCSC(=S)N(C)CCC(Oc1ccc(C(F)(F)F)cc1)c1ccccc1` (stereo not drawn), for which the MEC in [1] is 1%. For the same molecule, the MIC turned out to be 24 mg/L (≈ 49.5 µM) in test [2]; 50 mg/L (≈ 103 µM) in test [3]; 12.5 mg/L (≈ 25.8 µM) in test [4]; 50 mg/L (≈ 103 µM) in test [5]; 6.25 mg/L (≈ 12.9 µM) in test [6]; 6.25 mg/L (≈ 12.9 µM) in test [7]. For the same molecule, in test [8], the MIC amounted to 50 mg/L (≈ 103 µM).
On to `CCN(CC)CC(O)CSC(=S)N(C)CCC(Oc1ccc(C(F)(F)F)cc1)c1ccccc1` (stereo not drawn), for which, in [1], the MEC was found to be 0.5%. Besides, the MIC in test [2] was over 200 mg/L; in [3] it was 50 mg/L (≈ 97.1 µM); in test [4], 25 mg/L (≈ 48.6 µM); in test [7], 50 mg/L (≈ 97.1 µM). For the same molecule, the outcome in test [5], in test [6] and in [8] was inactive.
As for `CN(C)CCSC(=S)N(C)CCC(Oc1ccc(C(F)(F)F)cc1)c1ccccc1` (stereo not drawn), the MEC in [1] worked out at 1%. The MIC in [2] amounted to 52 mg/L (≈ 114 µM); in test [3], 50 mg/L (≈ 110 µM); in [4], 6.25 mg/L (≈ 13.7 µM); in test [5] it was 50 mg/L (≈ 110 µM); in test [6] it was 12.5 mg/L (≈ 27.4 µM); in test [7], 25 mg/L (≈ 54.8 µM). This molecule also returned a minimal inhibitory concentration (MIC) in test [8] of 50 mg/L (≈ 110 µM).
In the case of `CN(CCC(Oc1ccc(C(F)(F)F)cc1)c1ccccc1)C(=S)[S-].[Na+]` (stereo not drawn), the MEC in test [1] was 1%. The MIC in test [2] amounted to 96 mg/L; in [5] it was 25 mg/L. Also, the outcome in test [3], in test [4], in test [6], in test [7] and in [8] was inactive.
As for `CCCCCCCCCc1ccc(OCCOCCOCCOCCOCCOCCOCCOCCOCCO)cc1` [NONOXYNOL 9], the MEC in test [1] amounted to 0.05%. Besides, the values for the MIC in test [2] and in [3] were 23 mg/L (≈ 37.3 µM) and 50 mg/L (≈ 81.1 µM), respectively. Further, the outcome in test [4], in test [5], in test [6], in [7] and in test [8] was inactive.
As to `CN(CCC(Oc1ccc(C(F)(F)F)cc1)c1ccccc1)C(=S)SCC(O)CN1CCCCCC1` (stereo not drawn), the MEC in [1] is reported as 0.5%. For the same molecule, the MIC in [2] is over 200 mg/L; in [3], 50 mg/L (≈ 92.5 µM); in test [4], 25 mg/L (≈ 46.2 µM); in test [7], 25 mg/L (≈ 46.2 µM); in test [8] it was 50 mg/L (≈ 92.5 µM). Moreover, the outcome in [5] and in [6] was inactive.
